The nature of series [1]: Inhibition of monoamino oxidase B from F344/N rat brain cortex.
Series [2] is described as follows: Lipophilicity, log P of the compound. Format: physicochemical. Conditions: octanol/water.
Series [3] addresses Mitogen-activated protein kinase; ERK1/ERK2 (Homo sapiens) (UniProt P27361+P28482). As to the kind of experiment: Activation of ERK1/2 in T20 cells at 10 uM relative to nontreated cells. Format: cell-based. The procedure, abridged:
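T20 cells plated at 5 × 10⁵/well, grown 18 h at 37 °C, then 18 h with tetracycline 1 µg/ml. Medium switched to DMEM with 0.5% FBS and compounds added at 10 µM. Lysis in Tris-HCl pH 8.0 buffer with Triton X-100 and inhibitors; 50 lg protein run on 12% SDS-PAGE and immunoblotted for phospho-ERK1/2 and total ERK1/2. Read-out p-ERK/ERK % of untreated; three experiments.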

A further series deals with T20. As to the kind of experiment: Inhibition of gamma secretase in T20 cells assessed as amyloid precursor protein cleavage at 10 uM after 24 hrs by luciferase reporter gene assay. More on the design: scale not given: the % may be the effect or the level left. Type of series: cell-based. The procedure, abridged: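 T20 cells (stable C99-luciferase reporter line, kept in hygromycin/blasticidin/zeocin medium) plated 2 × 10⁴/well and held 24 h at 37 °C. Compounds added at 10 µM final with tetracycline 1 µg/ml for 24 h at 37 °C. Luminescence read with Steady-Glo reagent as fold luciferase activation versus DMSO; triplicates.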
(In general: In a reporter assay the amount or activity of a reporter protein is the signal.)

Series [4] in a line: Increase in sAPP alpha secretion in gamma-30 cells. Type of series: functional, cell-based. The gist of the method:
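Conditioned media from c-30 cells (full-length APP with human PS1, Aph-1a2, Pen-2), normalised to lysate protein content. Immunoprecipitated with rabbit polyclonal anti-Ab1–17, separated by SDS–PAGE and Western blotted with mouse monoclonal 6E10 to detect sAPPa.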

Molecules are shown by their SMILES. Active and inactive are the calls of the source. The rule behind the calls is not given here.

Chain of Mitogen-activated protein kinase; ERK1/ERK2 (Homo sapiens) (P27361 whole entry, looked up): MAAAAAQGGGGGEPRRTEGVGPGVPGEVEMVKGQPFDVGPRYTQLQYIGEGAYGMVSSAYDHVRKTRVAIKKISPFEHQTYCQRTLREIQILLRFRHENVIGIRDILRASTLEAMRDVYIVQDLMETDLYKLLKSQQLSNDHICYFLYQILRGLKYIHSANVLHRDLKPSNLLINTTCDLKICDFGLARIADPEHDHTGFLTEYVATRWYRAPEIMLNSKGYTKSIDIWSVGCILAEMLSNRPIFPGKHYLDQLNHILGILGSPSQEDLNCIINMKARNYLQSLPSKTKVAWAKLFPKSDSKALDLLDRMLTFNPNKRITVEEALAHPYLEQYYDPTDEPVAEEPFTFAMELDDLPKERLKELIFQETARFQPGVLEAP
Chain of Mitogen-activated protein kinase; ERK1/ERK2 (Homo sapiens) (P28482 whole entry, looked up): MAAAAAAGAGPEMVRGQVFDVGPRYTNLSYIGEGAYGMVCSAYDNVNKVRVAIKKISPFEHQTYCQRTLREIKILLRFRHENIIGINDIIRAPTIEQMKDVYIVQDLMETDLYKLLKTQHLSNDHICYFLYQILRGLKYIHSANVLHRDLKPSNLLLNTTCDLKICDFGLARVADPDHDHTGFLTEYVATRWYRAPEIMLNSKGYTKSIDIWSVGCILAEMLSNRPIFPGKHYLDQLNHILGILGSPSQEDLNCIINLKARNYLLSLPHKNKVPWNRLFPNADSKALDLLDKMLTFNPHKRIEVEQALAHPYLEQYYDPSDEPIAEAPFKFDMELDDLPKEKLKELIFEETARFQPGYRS

Compound `C#CCN[C@@H]1CCc2ccccc21` [RASAGILINE] had an IC50 in series [1] of 2.1 µM. Moreover, the logP in series [2] was determined as 2.29. This compound also returned an Activity in series [3] of 131%.

For the compound `O=C(Oc1ccc2c(c1)CN(CC1CC1)CC2)N1CCCCC1`, the Activity in the series on T20 was 35%; in series [3], 155%. In series [1], this compound had a half-maximal inhibitory concentration (IC50) of 11.6 µM. Besides, the logP in series [2] is 3.09. For the same compound, the outcome in series [4] was Active.

Regarding `CCN(C)C(=O)Oc1ccc2c(c1)CN(CC1CC1)CC2`, the figures for the Activity (in the series on T20; in series [3]) were 35% and 131%, respectively. The same compound registered an IC50 in series [1] of 12.8 µM. The compound further gave a logP in series [2] of 2.69. Moreover, the result in series [4] was Active.

With `C#CCN1CCc2ccc(OC(=O)N3CCOCC3)cc2C1`, inhibition in series [1] was half-maximal at 18.7 µM (IC50). In series [2], this compound displayed a lipophilicity (logP) of 1.57.

In series [1], `C#CCN1CCc2ccc(OC(=O)N3CCCC3)cc2C1` had an IC50 of 13.9 µM. Further, in series [2], the logP was 2.23.

The compound `O=C(Oc1ccc2c(c1)CN(CC1CC1)CC2)N1CCCC1` yielded a concentration for half-maximal inhibition (IC50) in series [1] of 14.9 µM. For the same compound, the logP in series [2] turned out to be 2.67.

For the compound `C#CCN1CCc2ccc(OC(=O)N3CCCCC3)cc2C1`, the IC50 in series [1] came to 15.7 µM. In addition, the logP in series [2] was found to be 2.63.

For `O=C(Oc1ccc2c(c1)CN(CC1CC1)CC2)N1CCOCC1`, the Activity in the series on T20 was determined as 35%; in series [3], 138%. This compound gave an IC50 in series [1] of 18.5 µM. The compound also gave a logP in series [2] of 2.29. Besides, the outcome in series [4] was Active.

In turn, `C#CCN1CCc2ccc(OC(=O)N(C)CC)cc2C1` showed an IC50 in series [1] of 21.5 µM. In series [2], this compound returned a logP of 2.25.

As usually defined, the IC50 is the point on the concentration scale where inhibition reaches its midpoint. What is called logP is a log measure of how a compound divides between an organic and an aqueous phase.

The record behind these values is ChEMBL document CHEMBL1142281, “New 1,2,3,4-tetrahydroisoquinoline derivatives as modulators of proteolytic cleavage of amyloid precursor proteins” (Bioorg Med Chem, 2008).
